Converted amounts (≈) assume the structure as drawn.
Columns and labels:
Assay type in all cases: functional
Aspergillus fumigatus [1] = assay: Antifungal activity against Aspergillus fumigatus IFM 49895 after 48 hrs by broth microdilution method; conditions: IFM 49895, 48 h
Procedure, shortened: (§1)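 CLSI M27-A2 (yeasts) / M38-A (moulds) broth microdilution in RPMI 1640 buffered to pH 7.0 with 0.165 M MOPS. Malassezia furfur got the same medium supplemented with glucose, bile salts, glycerol, glycerol monostearate and Tween 20. Final inoculum 0.65 × 10^3–2.5 × 10^3 CFU/ml for yeasts and 0.87 × 10^4–3.8 × 10^4 CFU/ml for filamentous fungi. Incubation at 35°C except M. racemosus and F. solani, which were held at 30°C.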

[2] = test system: Meyerozyma guilliermondii; assay: Antifungal activity against Candida guilliermondii IFO 10279 after 48 hrs by broth microdilution method; conditions: IFO 10279, 48 h; procedure, shortened: as §1
[3] = test system: Meyerozyma guilliermondii; assay: Antifungal activity against Candida guilliermondii clinical isolates after 48 hrs by broth microdilution method
Procedure, shortened: (§2)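 Clinical isolates from Japanese hospitals or culture collections were tested by broth microdilution in RPMI 1640-MOPS. Inoculum was 0.57 × 10^3–2.5 × 10^3 CFU/ml for yeasts and 0.4 × 10^4–3.3 × 10^4 CFU/ml for filamentous fungi. Incubation was at 35°C for about 48 h, or 72 h where footnoted. Results were summarised as MIC range, MIC50 and MIC90.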

Candida albicans [4] = assay: Antifungal activity against Candida albicans ATCC 64124 after 47 hrs by broth microdilution method; conditions: ATCC 64124, 47 h
Procedure, shortened: (§3)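 Fluconazole-resistant or susceptible-dose-dependent ATCC C. albicans strains were tested by CLSI M27-A2 broth microdilution in RPMI 1640–0.165 M MOPS, pH 7.0, with a final inoculum of 1.1–1.5 × 10^3 CFU/ml at 35°C for about 47 h. MIC was the lowest concentration with a prominent (~50%) turbidity decrease relative to growth control; amphotericin B was read at complete inhibition.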

Candida albicans [5] = assay: Antifungal activity against Candida albicans ATCC 24433 after 48 hrs by broth microdilution method; conditions: ATCC 24433, 48 h
Procedure, shortened: (§4)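 CLSI M27-A2 (yeasts) or M38-A (A. fumigatus) broth microdilution in RPMI 1640 buffered to pH 7.0 with 0.165 M MOPS. Final inocula were 0.65–2.5 × 10^3 CFU/ml for yeasts and 0.87–3.8 × 10^4 CFU/ml for filamentous fungi. Incubation was at 35°C for about 48 h (72 h for C. neoformans). MIC was the lowest concentration giving a prominent (~50%) turbidity drop versus growth control; amphotericin B required complete inhibition.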

Candida albicans [6] = assay: Antifungal activity against Candida albicans ATCC MYA-1003 after 47 hrs by broth microdilution method; conditions: ATCC MYA-1003, 47 h; procedure, shortened: as §3
Aspergillus fumigatus [7] = assay: Antifungal activity against Aspergillus fumigatus TIMM 0063 after 48 hrs by broth microdilution method; conditions: TIMM 0063, 48 h; procedure, shortened: as §1
Cryptococcus neoformans [8] = assay: Antifungal activity against Cryptococcus neoformans TIMM 0354 after 72 hrs by broth microdilution method; conditions: TIMM 0354, 72 h; procedure, shortened: as §4
Candida parapsilosis = assay: Antifungal activity against Candida parapsilosis NBRC 10219 after 48 hrs by broth microdilution method; conditions: Lodderomyces parapsilosis, NBRC 10219, 48 h; procedure, shortened: as §4
Trichosporon asahii = assay: Antifungal activity against Trichosporon asahii JCM 2466 after 48 hrs by broth microdilution method; conditions: JCM 2466, 48 h; procedure, shortened: as §1
Aspergillus fumigatus [9] = assay: Antifungal activity against Aspergillus fumigatus ATCC 16424 after 48 hrs by broth microdilution method; conditions: ATCC 16424, 48 h; procedure, shortened: as §4
Malassezia furfur = assay: Antifungal activity against Malassezia furfur NBRC 0656 after 48 hrs by broth microdilution method; conditions: NBRC 0656, 48 h; procedure, shortened: as §1
Candida albicans [10] = assay: Antifungal activity against Candida albicans ATCC MYA-575 after 47 hrs by broth microdilution method; conditions: ATCC MYA-575, 47 h; procedure, shortened: as §3
Rhizopus arrhizus = assay: Antifungal activity against Rhizopus oryzae NBRC 31005 after 24 hrs by broth microdilution method; conditions: NBRC 31005, 24 h; procedure, shortened: as §1
Pichia kudriavzevii = assay: Antifungal activity against Candida krusei clinical isolates after 48 hrs by broth microdilution method
Procedure, shortened: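 Japanese hospital Candida isolates were tested by CLSI M27-A2 broth microdilution in RPMI 1640–MOPS, pH 7.0, with inocula of 0.57–2.5 × 10^3 CFU/ml at 35°C for about 48 h. Inocula came from 24-h potato dextrose agar cultures. MIC was the lowest concentration with about 50% turbidity reduction versus growth control (complete inhibition for amphotericin B). Range, MIC50 and MIC90 were reported.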

Saccharomyces cerevisiae = assay: Antifungal activity against Saccharomyces cerevisiae ATCC 24657 after 48 hrs by broth microdilution method; conditions: ATCC 24657, 48 h; procedure, shortened: as §1
Candida albicans [11] = assay: Antifungal activity against Candida albicans ATCC 10261 after 48 hrs by broth microdilution method; conditions: ATCC 10261, 48 h; procedure, shortened: as §1
Nakaseomyces glabratus = assay: Antifungal activity against Candida glabrata ATCC 90030 after 48 hrs by broth microdilution method; conditions: ATCC 90030, 48 h; procedure, shortened: as §1
Aspergillus terreus = assay: Antifungal activity against Aspergillus terreus NBRC 33026 after 48 hrs by broth microdilution method; conditions: NBRC 33026, 48 h; procedure, shortened: as §1
Candida albicans [12] = assay: Antifungal activity against Candida albicans clinical isolates after 48 hrs by broth microdilution method; procedure, shortened: as §2
Candida albicans [13] = assay: Antifungal activity against Candida albicans TIMM 1623 after 48 hrs by broth microdilution method; conditions: TIMM 1623, 48 h; procedure, shortened: as §1
Cryptococcus neoformans [14] = assay: Antifungal activity against Cryptococcus neoformans ATCC 90112 after 72 hrs by broth microdilution method; conditions: ATCC 90112, 72 h; procedure, shortened: as §4
Cryptococcus neoformans [15] = assay: Antifungal activity against Cryptococcus neoformans clinical isolates after 72 hrs by broth microdilution method; procedure, shortened: as §2

C[C@@H](c1ncncc1F)[C@](O)(Cn1cncn1)c1ccc(F)cc1F [VORICONAZOLE]
MFC (Aspergillus fumigatus [1]): 8 µg/mL (≈ 22.9 µM)
MIC (Aspergillus fumigatus [1]): 2 µg/mL (≈ 5.73 µM)
MFC [2]: 0.5 µg/mL (≈ 1.43 µM)
MIC [2]: 0.0625 µg/mL (≈ 0.179 µM)
MIC50 [3]: 0.0625 µg/mL (≈ 0.179 µM)
MIC90 [3]: 0.125 µg/mL (≈ 0.358 µM)
MIC (Candida albicans [4]): 16 µg/mL (≈ 45.8 µM)
MFC (Candida albicans [5]): > 64 µg/mL
MIC (Candida albicans [5]): 0.0078 µg/mL (≈ 0.0223 µM)
MIC (Candida albicans [6]): 0.5 µg/mL (≈ 1.43 µM)
MFC (Aspergillus fumigatus [7]): 1 µg/mL (≈ 2.86 µM)
MIC (Aspergillus fumigatus [7]): 1 µg/mL (≈ 2.86 µM)
MFC (Cryptococcus neoformans [8]): > 64 µg/mL
MIC (Cryptococcus neoformans [8]): 0.0313 µg/mL (≈ 0.0896 µM)
MFC (Candida parapsilosis): > 64 µg/mL
MIC (Candida parapsilosis): 0.0313 µg/mL (≈ 0.0896 µM)
MFC (Trichosporon asahii): > 64 µg/mL
MIC (Trichosporon asahii): 0.0625 µg/mL (≈ 0.179 µM)
MFC (Aspergillus fumigatus [9]): 32 µg/mL (≈ 91.6 µM)
MIC (Aspergillus fumigatus [9]): 0.25 µg/mL (≈ 0.716 µM)
MFC (Malassezia furfur): > 64 µg/mL
MIC (Malassezia furfur): 0.0625 µg/mL (≈ 0.179 µM)
MIC (Candida albicans [10]): 0.0625 µg/mL (≈ 0.179 µM)
MFC (Rhizopus arrhizus): 32 µg/mL (≈ 91.6 µM)
MIC (Rhizopus arrhizus): 8 µg/mL (≈ 22.9 µM)
MIC50 (Pichia kudriavzevii): 0.5 µg/mL (≈ 1.43 µM)
MIC90 (Pichia kudriavzevii): 0.5 µg/mL (≈ 1.43 µM)
MFC (Saccharomyces cerevisiae): > 64 µg/mL
MIC (Saccharomyces cerevisiae): 0.125 µg/mL (≈ 0.358 µM)
MFC (Candida albicans [11]): > 64 µg/mL
MIC (Candida albicans [11]): 0.0039 µg/mL (≈ 0.0112 µM)
MFC (Nakaseomyces glabratus): > 64 µg/mL
MIC (Nakaseomyces glabratus): 0.25 µg/mL (≈ 0.716 µM)
MFC (Aspergillus terreus): 32 µg/mL (≈ 91.6 µM)
MIC (Aspergillus terreus): 0.5 µg/mL (≈ 1.43 µM)
MIC (Candida albicans [12]): 0.0039 µg/mL (≈ 0.0112 µM)
MIC50 (Candida albicans [12]): 0.0039 µg/mL (≈ 0.0112 µM)
MIC90 (Candida albicans [12]): 0.0078 µg/mL (≈ 0.0223 µM)
MFC (Candida albicans [13]): > 64 µg/mL
MIC (Candida albicans [13]): 0.0039 µg/mL (≈ 0.0112 µM)
MFC (Cryptococcus neoformans [14]): > 64 µg/mL
MIC (Cryptococcus neoformans [14]): 0.0313 µg/mL (≈ 0.0896 µM)
MIC50 (Cryptococcus neoformans [15]): 0.0313 µg/mL (≈ 0.0896 µM)
MIC90 (Cryptococcus neoformans [15]): 0.0625 µg/mL (≈ 0.179 µM)

— ChEMBL document CHEMBL1255303, “In vitro and in vivo antifungal activities of T-2307, a novel arylamidine” (2008)
